Screening data as filed in PubChem.
TRPC4 act: activators of mouse TRPC4 channel, primary screen, Fluo4 calcium, HEK293 TRPC4beta/mu-opioid cells | Short transient receptor potential channel 4 (Mus musculus), Q9QUQ5 | Fluo4 calcium fluorescence; hits give high values | B-score at 10 µM | 0.49% of 310,000 active | AID 2237, 2010;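 active = B-score above 5 SD of library B-scores, and initial fluorescence ratio not above library mean plus 5 SD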;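 note: positive B-score marks a calcium rise read as TRPC4 activation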
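System – HEK293 cells stably co-expressing mouse TRPC4beta and mu-opioid receptor · Signal – Fluo4 calcium-sensitive dye fluorescence, kinetic, 1 Hz baseline · Benchmarks – buffer (low) and maximal DAMGO (high) · Read-out – B score of integrated fluorescence ratio per well · Incubation – dye loading 45 min room temperature, 110 s kinetic read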
TRPC6 inhibitor: mouse TRPC6 channel inhibitors, primary screen, cell-based, HEK293, membrane potential dye; B-score at 10 µM; Short transient receptor potential channel 6 (Mus musculus), Q61143; 1.1% of 310,000 active; ACh-evoked depolarization; hits give low values; AID 2553, 2010;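 active = B-score under library mean minus 3 SD, initial fluorescence not abnormally high, positive integrated signal ratio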;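 note: B-score derived from integrated fluorescence ratio over the kinetic read; more negative B-score means stronger inhibition of depolarization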
Target sequence (Q61143 whole entry, looked up): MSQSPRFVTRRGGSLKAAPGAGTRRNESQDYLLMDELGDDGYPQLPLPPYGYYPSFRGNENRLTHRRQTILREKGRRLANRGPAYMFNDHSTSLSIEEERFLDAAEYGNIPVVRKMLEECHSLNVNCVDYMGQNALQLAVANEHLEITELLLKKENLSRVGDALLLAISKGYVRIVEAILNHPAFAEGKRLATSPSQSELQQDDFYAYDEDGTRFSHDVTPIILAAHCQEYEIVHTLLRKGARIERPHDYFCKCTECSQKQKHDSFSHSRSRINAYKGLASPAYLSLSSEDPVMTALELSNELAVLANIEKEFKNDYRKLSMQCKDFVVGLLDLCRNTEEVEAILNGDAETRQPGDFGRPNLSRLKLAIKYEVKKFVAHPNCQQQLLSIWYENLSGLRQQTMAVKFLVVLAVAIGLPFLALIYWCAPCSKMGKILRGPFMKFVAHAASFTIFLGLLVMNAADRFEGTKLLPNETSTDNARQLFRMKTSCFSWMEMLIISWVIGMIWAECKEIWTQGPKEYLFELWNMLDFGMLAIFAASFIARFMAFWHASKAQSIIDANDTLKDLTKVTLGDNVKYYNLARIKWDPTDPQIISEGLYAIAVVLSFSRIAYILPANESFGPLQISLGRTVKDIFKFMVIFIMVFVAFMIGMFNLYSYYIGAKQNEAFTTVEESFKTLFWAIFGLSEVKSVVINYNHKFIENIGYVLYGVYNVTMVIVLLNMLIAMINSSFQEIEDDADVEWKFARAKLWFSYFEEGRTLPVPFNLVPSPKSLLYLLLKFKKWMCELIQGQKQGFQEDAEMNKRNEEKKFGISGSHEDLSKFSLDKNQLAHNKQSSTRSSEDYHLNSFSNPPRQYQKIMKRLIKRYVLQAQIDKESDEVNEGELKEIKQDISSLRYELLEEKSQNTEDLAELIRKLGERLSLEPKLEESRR
TRPC4 potent: positive allosteric modulators of TRPC4, primary screen, cell-based, mouse TRPC4beta, HEK293 mu-opioid, Fluo-4 calcium; 0.42% of 310,000 active; DAMGO EC20, Fluo-4 Ca2+ flux; hits give high values; AID 2227, 2009; B-score at 10 µM;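 active = B-score of calcium response area above 5 SD of library B-scores, with initial fluorescence ratio within 5 SD of library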;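 note: B-score of integrated fluorescence ratio over time as area under calcium response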
TRPC6 act: mouse TRPC6 channel activators, primary screen, cell-based, HEK293, membrane potential dye. Short transient receptor potential channel 6 (Mus musculus), Q61143. HEK293-TRPC6 membrane potential dye fluorescence; hits give high values. B-score at 10 µM. 0.13% of 310,000 active. AID 2550, 2010;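 active = B-score of the integrated fluorescence ratio above library mean plus 3 SD, and starting fluorescence ratio within library mean plus 5 SD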;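 note: higher score means more depolarization so channel activation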
TRPC4 block: inhibitors of mouse TRPC4 channel, primary screen, Fluo4 calcium, HEK293 TRPC4beta/mu-opioid cells | Short transient receptor potential channel 4 (Mus musculus), Q9QUQ5 | DAMGO-evoked Fluo4 calcium flux; hits give low values | B-score at 10 µM | 0.39% of 300,000 active;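 active = B-score over 3 SD under the library average, no early fluorescence shift, positive overall ratio signal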
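Test system – stable TRPC4beta/mu-opioid receptor HEK293 cells · Probe or stimulus – DAMGO, a submaximal dose followed by a maximal one · Dosing – one concentration per compound · Signal – Fluo4 calcium fluorescence by kinetic imaging, 5 s 1 Hz baseline · Evaluation – per-well B score of integrated baseline-normalized Fluo4 ratio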
TRPC4 spec 2: second check of whether TRPC6 inhibitors also affect mouse TRPC4. shares compounds with TRPC6 inhibitor. HEK293 TRPC4/MOR, membrane potential dye fluorescence; channel activated by saturating DAMGO dose. inhibition, % at 10 µM. 42% of 920 active. AID 2776;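 active = compounds whose fluorescence signal differed from control wells by over 3 SD, either direction, in both duplicate plates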
TRPC4 spec: mouse TRPC4 modulation by TRPC6 hits, confirmation, selectivity assay for TRPC6 inhibitor project, cell-based, HEK293 TRPC4/mu-opioid, membrane potential dye | membrane potential fluorescence | 61% of 920 active | shares compounds with TRPC6 inhibitor | AID 2777, 2010 | activity change, negative = inhibition, % at 10 µM;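 active = rise or fall in signal beyond 3 SD of buffer-only wells in both replicate plates, either sign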;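 note: integrated kinetic ratio of fluorescence range over baseline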
HEK293 MPD ctr 2-1: nonspecific membrane potential effects, parental HEK293, confirmation, counter-screen for TRPC6 inhibitor project, cell-based, second counter screen; 31% of 920 active; signal change vs control, % at 10 µM; AID 2779, 2010; shares compounds with TRPC6 inhibitor; parental HEK293 membrane potential dye fluorescence; maximal acetylcholine challenge after compound addition;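 active = membrane potential signal moving either way by over 3 SD of the maximum-effect control, in both duplicate plates, meaning non-specific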
HEK293 MPD ctr-1: membrane potential modulation in parental HEK293, confirmation, counter-screen for TRPC6 inhibitor project, cell-based. shares compounds with TRPC6 inhibitor. membrane potential signal change, % at 10 µM. 60% of 920 active. parental HEK293 membrane potential dye fluorescence;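 active = membrane potential signal shifting up or down by more than 3 SD of buffer-only wells, on both duplicate plates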
HEK293 MPD ctr-2: parental HEK293 membrane potential modulation, confirmation, counter-screen for TRPC6 modulator project, cell-based. shares compounds with TRPC6 inhibitor. membrane potential dye fluorescence. membrane potential signal change, % at 10 µM. 51% of 2,400 active. AID 488924, 2010;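 active = membrane potential signal moves up or down beyond 5 SD from buffer-only wells, on both duplicate plates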
HEK293 MPD ctr 2-2: second counter-screen for TRPC6 modulators: effect in parental HEK293 cells. shares compounds with TRPC6 inhibitor. membrane potential dye fluorescence; after compound, maximal acetylcholine stimulation. inhibition, % at 10 µM. 14% of 2,400 active. AID 488926;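 active = membrane potential signal drops by more than 5 SD from the mean control signal, in both duplicate plates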;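 note: plate controls were acetylcholine ECmax control wells for no effect and buffer only wells for full effect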
TRPC4 ctr mod: TRPC4 modulation by TRPC6 hit compounds, confirmation, selectivity assay for TRPC6 modulator project, cell-based, HEK293 TRPC4/mu-opioid, membrane potential dye, mouse; 69% of 2,400 active; shares compounds with TRPC6 inhibitor; AID 488927, 2010; membrane potential fluorescence; percent change from control (negative = decrease, positive = increase), % at 10 µM;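 active = membrane potential signal moved up or down beyond 5 SD of buffer control wells, in both duplicate plates, actives on both sides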;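 note: plate controls were assay buffer wells for no effect and DAMGO maximal-effect wells for full effect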
TRPC4/MOR inh 2: second check of whether TRPC6 modulators also affect mouse TRPC4; AID 488928; 55% of 2,400 active; shares compounds with TRPC6 inhibitor; inhibition, % at 10 µM; HEK293 TRPC4/mu-opioid, membrane potential dye fluorescence; stimulated with maximal-effect DAMGO;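 active = drop in membrane potential signal beyond 5 SD of the control wells in both duplicate plates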;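 note: TRPC4 counter screen for TRPC6 hits run under conditions tuned for TRPC6 not TRPC4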
TRPC6 inh conf: mouse TRPC6 channel inhibitors, confirmation, HEK293 cells, membrane potential dye, duplicate | shares compounds with TRPC6 inhibitor | ACh-evoked depolarization | inhibition, % at 10 µM | 43% of 3,300 active | AID 488960, 2010;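 active = fluorescence ratio falls more than 5 SD below the full-stimulation control mean, in both duplicate runs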;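 note: integrated fluorescence ratio of peak minus minimum over baseline after agonist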
TRPC6 act conf: mouse TRPC6 channel activators, confirmation, HEK293 cells, membrane potential dye, duplicate. HEK293-TRPC6 membrane potential dye fluorescence, FDSS. 11% of 2,800 active. shares compounds with TRPC6 inhibitor. activation, % at 10 µM. AID 488961, 2010;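 active = ratio signal rise beyond 5 SD above unstimulated control wells' mean, seen in both duplicate runs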;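 note: plate controls were buffer EC0 wells for no effect and acetylcholine ECmax response for full effect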
Starred values were filed as active, the others as inactive; i = inactive; . = no result shown. A selection: hits, their analogues and other compounds. The true share with any hit is near 2.3%.

SMILES	TRPC4 act	TRPC6 inhibitor	TRPC4 potent	TRPC6 act	TRPC4 block	HEK293 MPD ctr-2	HEK293 MPD ctr 2-2	TRPC4 ctr mod	TRPC4/MOR inh 2	TRPC6 inh conf	TRPC6 act conf	others
Cc1ccc2nc3c(cc(S(=O)(=O)c4ccccc4)c(=N)n3Cc3ccco3)c(=O)n2c1	i	-5.5*	i	i	i	i	i	i	i	i	i
CC(=O)Nc1ccc(S(=O)(=O)N2CCCN(S(=O)(=O)c3ccc(C)cc3)CC2)cc1	i	-7.4*	i	i	i	.	.	.	.	i	i	TRPC4 spec 2=i;TRPC4 spec=i;HEK293 MPD ctr 2-1=i;HEK293 MPD ctr-1=i
Cc1ccc(S(=O)(=O)NCCNC(=O)c2ccc(C)nc2)cc1	i	-6.3*	i	i	i	i	i	i	i	i	.
CCCSc1nnc(NC(=O)c2sc3nc(-c4cccs4)ccc3c2N)s1	i	i	i	i	i	.	.	.	.	.	.
O=C(Cc1ccccc1F)Nc1ccc(S(=O)(=O)Nc2ncccn2)cc1	i	i	i	i	i	.	.	.	.	.	.
CN(C)CCNc1ccc(-c2nn(C)c(=O)c3ccccc23)cc1[N+](=O)[O-]	i	-5.2*	i	i	i	-134%*	i	-32%*	78%*	72%*	i
O=C(CSc1nnc(-c2cccnc2)n1Cc1ccco1)Nc1cccc(O)c1	i	i	i	i	i	.	.	.	.	.	.
